MrgX1 allo act = positive allosteric modulators of MrgX1, primary screen, HEK293 cells, Fluo-4 calcium flux. Mas-related G-protein coupled receptor member X1 (Homo sapiens), Q96LB2. FDSS; active compounds read high. B-score at 10 µM. actives 0.63% (n = 310,000);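 active = plate-corrected calcium response at least 3 library SD above typical, normal starting fluorescence, not activating the receptor alone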;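 also: compound read alongside a low EC10 to EC30 dose of BAM8-22 agonist; peak minus trough fluorescence over baseline measured at the second addition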
RGS4 inh = RGS4 inhibitors, primary screen, cell-based, HEK293 M3R inducible RGS4, calcium flux. Regulator of G-protein signaling 4 (Homo sapiens), P49798. Fluo-4 calcium flux; active compounds read high; triggered by carbachol at its EC20. B-score at 10 µM. actives 0.45% (n = 310,000). AID 463165, 2010;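 active = B-score, a plate-corrected calcium signal, over three deviations above library mean, with baseline fluorescence within five deviations of library mean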;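 also: RGS4 expression induced by doxycycline in cells with stable M3 receptor; B-score is computed from the integrated fluorescence ratio over baseline after carbachol; higher B-score means a larger calcium signal and so more RGS4 inhibition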
MrgX1 antag = antagonists of human MrgX1 receptor, primary screen, HEK293 cells, Fluo-4 calcium flux; Mas-related G-protein coupled receptor member X1 (Homo sapiens), Q96LB2; actives 1.3% (n = 310,000); BAM8-22 antagonism; active compounds read low; B-score at 10 µM;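 active = calcium-response B-score plate-corrected more than 3 library SD below zero, starting fluorescence within 5 deviations, no agonist response on first addition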;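 also: peak minus trough fluorescence over baseline after final BAM8-22 challenge near maximal dose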
Cl transport mod = KCC2 cotransporter modulators, thallium flux, primary screen, cell-based, HEK293 KCC2, FluoZin-2 fluorescence, MLSMR. AID 1456, 2008. actives 2.2% (n = 190,000). Solute carrier family 12 member 5 (Homo sapiens), Q9H2X9. KCC2 cells, thallium flux FluoZin-2 fluorescence. B-score of Tl+ flux slope (higher = more flux/activation; lower = inhibition) at 10 µM;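 active = thallium flux slope and its plate-corrected score both differing from the plate sample mean at a set confidence after two filtering rounds, in either direction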;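 also: slope of fluorescence scaled to starting intensity during 10 to 20 s after thallium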
Target sequence (Q9H2X9 whole entry, looked up): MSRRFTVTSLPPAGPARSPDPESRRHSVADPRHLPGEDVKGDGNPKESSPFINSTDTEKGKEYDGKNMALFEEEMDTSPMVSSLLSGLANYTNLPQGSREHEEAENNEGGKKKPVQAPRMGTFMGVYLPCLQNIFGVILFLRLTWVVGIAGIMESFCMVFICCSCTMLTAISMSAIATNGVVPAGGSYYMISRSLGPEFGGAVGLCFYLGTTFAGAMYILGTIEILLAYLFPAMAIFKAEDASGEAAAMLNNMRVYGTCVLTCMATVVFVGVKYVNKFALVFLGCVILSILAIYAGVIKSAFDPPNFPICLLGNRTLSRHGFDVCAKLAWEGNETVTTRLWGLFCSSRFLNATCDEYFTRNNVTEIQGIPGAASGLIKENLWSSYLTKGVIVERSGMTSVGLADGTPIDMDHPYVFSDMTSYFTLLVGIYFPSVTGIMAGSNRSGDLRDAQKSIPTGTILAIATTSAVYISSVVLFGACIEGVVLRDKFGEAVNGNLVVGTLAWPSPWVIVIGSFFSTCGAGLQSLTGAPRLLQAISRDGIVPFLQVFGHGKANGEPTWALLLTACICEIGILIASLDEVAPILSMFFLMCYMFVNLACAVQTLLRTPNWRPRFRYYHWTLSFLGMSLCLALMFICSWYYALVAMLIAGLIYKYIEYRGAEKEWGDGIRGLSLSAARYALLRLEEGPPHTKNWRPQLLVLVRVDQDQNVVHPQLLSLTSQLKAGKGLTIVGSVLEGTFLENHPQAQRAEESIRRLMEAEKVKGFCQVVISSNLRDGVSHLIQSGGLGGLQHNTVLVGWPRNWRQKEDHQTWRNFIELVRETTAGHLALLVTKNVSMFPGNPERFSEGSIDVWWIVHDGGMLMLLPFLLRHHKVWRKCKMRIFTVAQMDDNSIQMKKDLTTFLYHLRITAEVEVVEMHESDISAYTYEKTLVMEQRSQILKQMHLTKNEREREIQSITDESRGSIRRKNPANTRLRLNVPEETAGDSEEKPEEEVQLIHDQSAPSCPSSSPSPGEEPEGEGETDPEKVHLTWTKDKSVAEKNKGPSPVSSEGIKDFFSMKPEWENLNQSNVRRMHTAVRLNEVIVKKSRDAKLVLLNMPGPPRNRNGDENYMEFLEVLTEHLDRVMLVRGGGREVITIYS
RGS4 pot = RGS4 potentiators or activators, primary screen, cell-based, HEK293 M3R inducible RGS4, calcium flux; carbachol calcium flux Fluo4; active compounds read low; B-score at 10 µM; actives 0.92% (n = 310,000);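 active = B-score of the integrated calcium signal more than 4 SD below the library mean, with starting fluorescence not abnormally high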;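 also: negative B-score means reduced calcium response which marks RGS4 activation or potentiation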
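Material: Inducible-RGS4 HEK293 cells carrying M3 receptor; also added: carbachol at ECmax as muscarinic agonist stimulus; incubation: compound preincubation 20 min at room temperature before agonist; signal: Fluo4-AM (2 µM) calcium-flux fluorescence, kinetic read; measure: integrated calcium ratio converted to B score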
MrgX1 ag = agonists of human MrgX1 receptor, primary screen, HEK293 cells, Fluo-4 calcium flux; B-score at 10 µM; Mas-related G-protein coupled receptor member X1 (Homo sapiens), Q96LB2; actives 0.44% (n = 310,000); AID 588627, 2011; Fluo-4 calcium fluorescence, agonist mode; active compounds read high;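 active = calcium response B-score plate-corrected fluorescence ratio at least 3 library SD, with starting fluorescence B-score inside 5 SD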
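Assay system: stable human MrgX1 HEK293 cell line. Quantity: 15,000 cells per well. Schedule: cells plated overnight, dye loaded 0.5 h 37 °C, 0.5 h room temperature. Detection: Fluo-4 NW calcium-flux fluorescence, kinetic read. Read-out basis: peak-minus-minimum fluorescence over baseline, converted to B scores. Control set: positive and negative control wells on each plate.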
A number is an active result; 0 = inactive; - = no result shown. Hits are enriched below; roughly 4.7% of the tested compounds scored in any of these assays.

SMILES	MrgX1 allo act	RGS4 inh	MrgX1 antag	Cl transport mod	RGS4 pot	MrgX1 ag
CCOc1cc(/C=N/Nc2nc(-c3cccc(S(=O)(=O)N4CCCC4)c3)cs2)ccc1O	0	0	0	0	-8.8	0
CC1=NN(c2ccc(Br)cc2)C(=O)/C1=C/c1cccs1	13.9	0	0	0	0	0
On1c(-c2ccccc2)nc2ccc(Cl)cc21	0	0	0	0	0	0
O=C(COc1ccc([N+](=O)[O-])cc1)NC(C(=O)O)C(O)c1cccc([N+](=O)[O-])c1 (centres undefined)	0	0	0	-	0	0
Oc1ccccc1-c1cc(C(F)(F)C(F)F)[nH]n1	0	0	0	0	0	0
CCc1cc(=O)oc2cc(OC(=O)CN3C(=O)NC4(CCCC4)C3=O)ccc12	0	0	-6.92	-	0	0
CCOC(=O)C1CCCN(C(=O)C2CCN(S(=O)(=O)c3ccc4ccccc4c3)CC2)C1 (centres undefined)	0	0	0	-	0	0
COc1cc([N+](=O)[O-])ccc1NC(=O)CN1CCN(C(=O)c2ccco2)CC1	0	0	-4.74	0	0	0
COc1ccc(C(=O)NNC(=O)C(=O)N2CCCCC2)cc1OC	0	0	0	-	0	0
CCc1ccc2nc(N(CCCN(C)C)C(=O)c3ccc(S(=O)(=O)N4CCCC4)cc3)sc2c1	0	0	0	-	-10.7	0
CCc1ccc2oc(=O)cc(CN3CCC(C)CC3)c2c1	0	0	0	0	0	29
COc1ccc(C(=O)Nc2ccc(OCC(F)(F)C(F)F)c(C(F)(F)F)c2)cc1OC	0	0	0	0	0	0
CSc1ncccc1C(=O)Nc1ccc(S(=O)(=O)NC2=NCCCCC2)cc1	0	0	-4.6	0	0	0
N#C/C(=C\c1ccc(Cl)cc1)c1nc2ncccc2[nH]1	19	0	0	0	0	0
CN1CCN(CC/C=C2/c3ccccc3Sc3ccc(S(=O)(=O)N(C)C)cc32)CC1	0	0	0	0	0	0
Cc1ccc(C(=O)/C=C/c2cc(Br)cc(Br)c2O)o1	0	0	-5.3	-	0	0
O=C(O)CCc1nc(-c2ccccc2)c(-c2ccccc2)o1	0	0	0	0	0	0
O=[N+]([O-])c1ccc(CSc2nc3ccccc3o2)cc1	0	0	0	0	0	0
CCc1cc2c(-c3ccccc3)cc(=O)oc2c(CN2CCOCC2)c1O	0	0	0	0	0	42.6
O=C(COC(=O)Cc1cccc(C(F)(F)F)c1)NC1CCS(=O)(=O)C1 (centres undefined)	0	0	0	-	0	0
Cn1c(CSc2nc3ccccc3s2)nnc1SCC(=O)NCCN1CCOCC1	0	0	0	-	0	0
COc1cc(/C=C(\C#N)c2nc3ccccc3n2C)cc(OC)c1O	0	0	0	-6.9	0	0
CCN1/C(=C/C(C)=O)Sc2ccc(OC)cc21	0	0	0	0	0	0
COc1ccc2c(c1)N(C)/C(=C/c1cccc[n+]1C)S2	0	0	-5.76	-	-9.42	0
COc1ccc(-c2nc(C=O)cs2)cc1	0	0	0	0	0	0
SMILES	MrgX1 allo act	RGS4 inh	MrgX1 antag	Cl transport mod	RGS4 pot	MrgX1 ag
O=C(COC(=O)c1ccccc1NS(=O)(=O)c1cc([N+](=O)[O-])ccc1Cl)c1ccccc1	0	0	0	0	0	31.9
O=C(CN(CCc1ccccc1)S(=O)(=O)c1ccc(Br)cc1)N/N=C/c1ccc2c(c1)OCO2	0	0	0	0	0	0
CCOCCCNC(=O)/C(C#N)=C/c1ccc(-c2ccc(S(=O)(=O)N3CCOCC3)cc2)o1	0	0	0	0	0	0
O=C(Nc1ccc(OCC(F)(F)C(F)F)c(C(F)(F)F)c1)c1ccc(Cl)cc1	0	0	0	-	-7.76	0
CCOc1ccc(NC(=O)CN2C(=O)NC(C)(c3ccc(OC(F)F)cc3)C2=O)cc1 (centres undefined)	0	0	0	-	0	0
Cc1cc2n(n1)C(c1ccccc1)CC(c1ccc(Br)cc1)=N2 (centres undefined)	15	-	0	0	-	0
COCCn1c(SCC(=O)N(C)C2CCS(=O)(=O)C2)nc2ccccc2c1=O (centres undefined)	0	0	0	0	0	0
CCOC(=O)c1cc(-c2ccccc2)nc2nc(N3CCCCC3)sc12	0	0	0	0	0	0
CCN(CC)CCn1c(=S)[nH]c2cc(C(=O)N3CC=C(c4ccccc4)CC3)ccc2c1=O	8.46	0	0	0	0	0
CCOC(=O)N1CCN(S(=O)(=O)c2ccc(C(=O)N(CCCN(C)C)c3nc4c(F)cc(F)cc4s3)cc2)CC1	0	0	-7.9	-	0	0
O=C(NCc1ccccn1)C1CCCN(Cc2cnn(-c3ccccc3)c2-n2cccc2)C1 (centres undefined)	0	0	0	0	-7.26	0
CCOC(=O)c1sc2cc([N+](=O)[O-])cc(SCCO)c2c1N	0	0	0	0	0	0
COc1cc2ccccc2cc1C(=O)Nc1sc2c(c1C(N)=O)CCN(C(C)C)C2	0	0	0	-	-7.49	0
Cc1cc(C)[n+](-c2ccc(C(C)C)cc2)c2[nH]c(=O)[nH]c(=O)c12	0	0	0	0	-9	0
O=[N+]([O-])c1cc(Br)c(Nc2ccccc2)c([N+](=O)[O-])c1	6.55	0	0	-	0	0
COCCCN=C1NN=C(c2cc(C)n(Cc3ccco3)c2C)CS1	10.5	0	0	0	0	0
CC(C)[N+](C)(C)CC#CC(O)(c1ccccc1)c1ccccc1	0	0	0	0	-7.8	0
O=C(/C=C/c1cccs1)Nc1nc(-c2ccccc2)cs1	0	0	0	-	0	0
CCCCN(C(=O)C(C)Oc1cccc(Cl)c1)c1c(N)n(CCC)c(=O)[nH]c1=O (centres undefined)	0	0	-5.1	-	0	0
CC1=NN(c2ccccc2)C(=O)/C1=C\c1sccc1C	0	0	0	0	0	0
Cc1ccc2nc(C)c(CN3CCN(c4ccc([N+](=O)[O-])cc4Cl)CC3)n2c1	0	0	0	-	0	0
COc1ccc(-c2nc(CSCC(=O)NCc3ccc4c(c3)OCO4)c(C)o2)cc1	0	0	0	-	0	0
Nc1nc(C23CC4CC(CC(Cl)(C4)C2)C3)cs1	0	0	0	0	0	0
CC(C)Cn1cnc2c(c(-c3ccccc3)c(-c3ccccc3)n2Cc2ccco2)c1=N	0	0	0	-	-11	0
O=C(NCCCCNC(=O)c1ccccc1Br)c1ccccc1Br	0	0	0	-	0	0
